Source: PubChem (several laboratories)
Hits are enriched below; roughly 1.3% of the tested compounds scored in any of these assays.
Casp6 inh: caspase-6 (human) enzyme inhibition. purified caspase-6, Z-VEID-R110 cleavage fluorescence. actives 0.53% (n = 350,000). P55212. AID 686996. inhibition, % at 12.5 µM;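 active = mean inhibition across replicates at least about 35%, with every replicate also reaching that limit, limit read from the data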;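 note: 0% = median of neutral control wells and 100% = no fluorescence left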
Target sequence (P55212 24-179 limits assumed): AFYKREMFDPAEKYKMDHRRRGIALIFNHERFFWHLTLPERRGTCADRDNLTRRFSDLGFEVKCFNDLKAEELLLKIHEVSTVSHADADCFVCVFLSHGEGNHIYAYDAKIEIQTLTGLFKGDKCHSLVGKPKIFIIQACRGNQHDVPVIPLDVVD
Target sequence (P55212 194-293 limits assumed): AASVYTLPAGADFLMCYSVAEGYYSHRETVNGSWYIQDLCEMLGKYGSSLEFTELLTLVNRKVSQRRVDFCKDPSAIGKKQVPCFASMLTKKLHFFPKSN
LEDGF integ inh: blocks HIV-1 LEDGF/p75-dependent DNA integration; actives 0.64% (n = 370,000); inhibition, % at 3.7 µM; AID 743269; TR-FRET IN-LEDGF/p75 DNA integration, Eu/Cy5;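 active = inhibition above the screen-wide mean plus 3 SD, cut at about 13% in these data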;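 note: signal is the Cy5 over europium emission ratio at 671 and 618 nm; 0% = plate median of compound wells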
ASAP1 GAP inh: ASAP1 ArfGAP inhibition. AID 624377. Q9ULH1. actives 0.19% (n = 360,000). inhibition, % at 16.5 µM. ASAP1-stimulated ARF1 GTP hydrolysis, GDP FP detection; in the data active = inhibition above about 25%;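 note: 0% = vehicle with enzyme and substrate and 100% = no enzyme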
TDP2 absorb: TDP2 (human) inhibition, absorbance primary screen; AID 720702; inhibition, % at 12.8 µM; actives 0.34% (n = 370,000); recombinant TDP2, T5PNP hydrolysis, p-nitrophenol absorbance 415 nm;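 active = inhibition above the mean of all tested compounds plus 3 SD, set per campaign, cut at about 25% in these data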;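 note: 0% = DMSO with enzyme and 100% = buffer with substrate but no TDP2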
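Read-out basis: percent inhibition. System: recombinant human TDP2. Buffer or medium: Mg2+-containing Tris-HCl buffer, pH 7.5. Repeats: single replicate. Timing: reaction 2 h, 37 °C. Benchmarks: high control without enzyme, low control DMSO plus TDP2. Probe or stimulus: 5 mM T5PNP. Doses: 12.8 µM only. Measured by: epi absorbance of p-nitrophenol freed from T5PNP by hydrolysis.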
ARFGAP1 inh: inhibits rat ARF GTPase activating protein 1 | Q62848 | Arfgap1-stimulated ARF1 GTP hydrolysis, GDP FP detection | inhibition, % at 16.5 µM | actives 0.26% (n = 360,000);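 active = inhibition above a per-plate limit, mean inhibition of low control wells plus 3 SD, cut at about 25% in these data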;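 note: 0% = DMSO wells with enzyme and 100% = wells lacking Arfgap1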
Target sequence (Q62848 1-136 limits assumed): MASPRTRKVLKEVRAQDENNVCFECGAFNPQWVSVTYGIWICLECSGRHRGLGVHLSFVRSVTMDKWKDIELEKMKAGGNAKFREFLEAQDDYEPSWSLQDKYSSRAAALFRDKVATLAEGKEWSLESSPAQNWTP
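System: truncated rat Arfgap1 GAP domain / Benchmarks: high control wells lacking Arfgap1, low control full reaction with DMSO / Times: compound-enzyme preincubation 20 min, reaction 120 min, detection 60 min, 25 °C / Repeats: one replicate per compound / Also added: human ARF1(Δ1-17)-GTP substrate / Measured by: Tracer-displacement fluorescence polarization with EDTA stop, 620/688 nm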
IN multimer up: HIV-1 integrase multimerization activation, counter-screen. AID 1053131. shares compounds with LEDGF integ inh. actives 17% (n = 2,000). activation, % at 7.7 µM. TR-FRET HIV-1 integrase multimerization, biochemical; in the data active = activation above about 8.9%
TRFRET interf: optically interferes with TR-FRET readout in LEDGF counter-screen. 2,000 tested, under 10 active. TR-FRET optical interference counterscreen, HIV-1 IN multimerization. inhibition, % at 7.7 µM. AID 1053135. shares compounds with LEDGF integ inh;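 active = inhibition above the mean over all tested compounds plus 3 SD, which no compound reached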;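 note: 0% = integrase with antibodies and DMSO and 100% = antibodies without integrase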
LEDGF integ conf: confirmation of HIV-1 LEDGF/p75-dependent integration inhibitors; shares compounds with LEDGF integ inh; TR-FRET LEDGF/p75-dependent HIV-1 integration, biochemical; inhibition, % at 3.7 µM; actives 36% (n = 2,000); in the data active = inhibition above about 14%
* = called active by the depositor; x = no result shown.

SMILES	Casp6 inh	LEDGF integ inh	ASAP1 GAP inh	TDP2 absorb	ARFGAP1 inh	IN multimer up	TRFRET interf	LEDGF integ conf
CCOC(=O)[C@]12CCCC=C1N(Cc1ccco1)C(=O)[C@H](CC(=O)NCCCOC)C2	-2	-5	-13	6	-6	x	x	x
Cc1ccc(NC(=O)CCC2CC(C)(C)OC2=O)cc1 (stereo unspecified)	-1	-2	-15	-4	-8	x	x	x
CCCNC(=O)C1(C)CCCN(C(=O)c2cc(C)nn2C(C)(C)C)C1 (stereo unspecified)	12	28*	-9	2	9	-4	18	0
CC(C)n1ncc(N2CCOCC2)c(Cl)c1=O	-7	-6	-8	-4	11	x	x	x
COC/C=C/C1=CC2=CC(=O)C(C)(OC(=O)c3cnc4ccccc4n3)C(=O)C2=CN1Cc1ccccc1 (stereo unspecified)	8	15*	-11	5	-9	4	-14	11
CCOC(=O)C1=NS(=O)(=O)NC(C)=C1	36*	16*	-16	-1	-3	0	-1	-1
C=CCn1c(NC(=O)c2ccccc2)nc2ccccc21	2	15*	-7	10	-9	-4	19	14*
CN1CCN(S(=O)(=O)c2cccc(C(=O)N3CCN(c4ccccc4F)CC3)c2)CC1	15	26*	7	-3	4	-3	9	-1
COC/C=C/C1=CC2=CC(=O)C(C)(OC(=O)c3cnc4ccccc4n3)C(=O)C2=CN1Cc1ccc(OC)cc1 (stereo unspecified)	5	12	-2	4	12	x	x	x
CCN(CC(=O)Nc1c(F)cccc1F)C(=O)C1CC(=O)N(CCc2ccccc2)C1 (stereo unspecified)	-92	35*	17	14	-5	-2	12	-10
O=C(COC(=O)c1ccc(Sc2ncn[nH]2)c([N+](=O)[O-])c1)Nc1ccc(Cl)cc1	x	5	x	-13	x	x	x	x
Cc1cc2ncn(CC(O)COC3CCCCC3)c2cc1C (stereo unspecified)	x	-2	-11	-7	1	x	x	x
Cc1ccc(Nc2c([N+](=O)[O-])c(=O)oc3ccccc23)cc1C	2	14*	-7	0	0	3	-9	12
O=C1C2C3CC(C2C(=O)N1c1cccc(Cl)c1)[C@H](O)C3O (stereo partly specified)	0	1	0	3	5	x	x	x
O=Cc1cccc(OC(=O)/C=C/c2ccco2)c1	87*	16*	-4	7	-2	11*	-40	36*
CN(C)/C=N/NC(=O)c1ccccc1	0	-2	-5	-10	6	x	x	x
Clc1ccc(-c2noc(CSc3nnc(Cc4cccs4)n3-c3ccccc3)n2)cc1	-2	4	10	-3	-2	x	x	x
COc1ccc(C2C(C(=O)c3ccco3)=C(O)C(=O)N2c2nnc(C)s2)cc1 (stereo unspecified)	-4	-3	0	6	1	x	x	x
CC1=C(C(=O)N(C)C)CC(CC(=O)NC(c2ccccc2)c2ccccc2)C(=O)N1Cc1ccc(C(C)(C)C)cc1 (stereo unspecified)	2	-2	-5	0	13	x	x	x
O=C(Nc1ncc2c(n1)CC(c1ccco1)CC2=O)c1ccco1 (stereo unspecified)	21	13*	0	-9	-6	1	-4	0
O=C(CCOc1ccccc1)Nc1nnc(-c2ccc3c(c2)OCCO3)o1	0	-6	-8	-18	5	x	x	x
CC(=O)Nc1ccc(-c2csc(NC(=O)Cc3ccccc3F)n2)cc1	-2	2	10	-10	3	x	x	x
CC(=O)Nc1ccc(S(=O)(=O)Nc2ccn(Cc3ccccc3Cl)n2)cc1	15	1	2	13	1	x	x	x
O=C(Nc1ccc(C(=O)O)cc1)/C(=C\c1ccco1)NC(=O)c1ccc(Br)cc1	10	14*	15	16	-5	0	2	2
Cc1ccc(S(=O)(=O)c2nc(-c3ccco3)oc2SC(C)C)cc1	6	16*	-11	-12	-7	3	-14	2
